{
  "source": "ChEMBL document CHEMBL3861957",
  "about": "“Straightforward synthesis of 2,4,6-trisubstituted 1,3,5-triazine compounds targeting cysteine cathepsins K and S” (Eur J Med Chem, 2016)",
  "key": {"Cathepsin B": {"molecular_target": "Cathepsin B (Homo sapiens, UniProt P07858)", "experiment": "Inhibition of human cathepsin B using Z-Phe-Arg-AMC as substrate after 30 mins by spectromicrofluorimetric method", "procedure,_shortened": "(§1)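 Enzyme (0.5 nM) preincubated 30 min at 37 °C with inhibitor (0-250 nM) in 0.1 M sodium acetate pH 5.5, 2 mM DTT, 0.01% Brij35. Residual activity on Z-Phe-Arg-AMC at 2.5, 5 and 10 µM, fluorescence ex 350/em 460 nm. IC50 averaged from slopes. Triplicate, repeated three times.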"}, "Procathepsin L": {"molecular_target": "Procathepsin L (Homo sapiens, UniProt P07711)", "sequence (P07711 whole entry)": "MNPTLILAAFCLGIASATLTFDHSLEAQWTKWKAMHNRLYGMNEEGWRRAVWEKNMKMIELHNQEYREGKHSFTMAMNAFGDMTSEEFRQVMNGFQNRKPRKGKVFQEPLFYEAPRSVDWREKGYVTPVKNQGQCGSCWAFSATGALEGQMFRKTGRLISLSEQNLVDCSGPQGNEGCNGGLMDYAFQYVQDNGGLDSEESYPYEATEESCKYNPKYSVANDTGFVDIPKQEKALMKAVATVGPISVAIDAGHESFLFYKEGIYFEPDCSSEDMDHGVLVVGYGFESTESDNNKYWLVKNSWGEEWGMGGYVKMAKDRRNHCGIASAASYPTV", "experiment": "Inhibition of human cathepsin L using Z-Phe-Arg-AMC as substrate after 30 mins by spectromicrofluorimetric method", "procedure,_shortened": "as §1"}, "Cathepsin S": {"molecular_target": "Cathepsin S (Homo sapiens, UniProt P25774)", "sequence (P25774 whole entry)": "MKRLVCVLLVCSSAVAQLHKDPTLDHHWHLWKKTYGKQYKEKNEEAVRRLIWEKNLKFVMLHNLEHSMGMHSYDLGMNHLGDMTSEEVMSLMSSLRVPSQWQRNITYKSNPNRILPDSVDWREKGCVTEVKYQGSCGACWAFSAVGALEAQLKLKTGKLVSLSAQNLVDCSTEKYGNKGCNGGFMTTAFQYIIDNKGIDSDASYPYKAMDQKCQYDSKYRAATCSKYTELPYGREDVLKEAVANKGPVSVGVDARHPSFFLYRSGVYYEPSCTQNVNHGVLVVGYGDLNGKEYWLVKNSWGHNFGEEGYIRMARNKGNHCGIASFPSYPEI", "experiment": "Inhibition of human cathepsin S using Z-LR-AMC as substrate after 30 mins by spectromicrofluorimetric method", "procedure,_shortened": "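Cathepsin S (0.5 nM) preincubated 30 min at 37 °C with inhibitor (0-250 nM) in 0.1 M sodium acetate pH 5.5 containing 2 mM DTT and 0.01% Brij35. Residual activity read with Z-LR-AMC at 2.5, 5 and 10 µM, fluorescence ex 350/em 460 nm. IC50 averaged from slopes. Triplicate, repeated three times.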"}, "Cathepsin K": {"molecular_target": "T1, Cathepsin K (Homo sapiens, UniProt P43235)", "T1 sequence (P43235 whole entry)": "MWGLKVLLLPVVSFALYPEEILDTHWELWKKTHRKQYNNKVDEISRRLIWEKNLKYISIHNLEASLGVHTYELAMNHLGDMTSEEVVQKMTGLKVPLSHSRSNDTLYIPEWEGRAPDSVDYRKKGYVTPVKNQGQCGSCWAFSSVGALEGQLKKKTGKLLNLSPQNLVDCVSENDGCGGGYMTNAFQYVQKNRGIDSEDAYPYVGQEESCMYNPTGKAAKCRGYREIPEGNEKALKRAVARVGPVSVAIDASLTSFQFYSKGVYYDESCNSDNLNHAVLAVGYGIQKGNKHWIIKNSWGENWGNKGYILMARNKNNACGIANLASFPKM", "experiment": "Inhibition of human cathepsin K expressed in Pichia pastoris using Z-Phe-Arg-AMC as substrate after 30 mins by spectromicrofluorimetric method", "procedure,_shortened": "as §1"}},
  "data": [
    {"smiles": "N#Cc1nc(Nc2cccc([N+](=O)[O-])c2)nc(N2CCNCC2)n1", "values": [
      {"measurement": "IC50", "setting": "Cathepsin B", "result": 34, "unit": "nM"},
      {"measurement": "IC50", "setting": "Procathepsin L", "result": 17, "unit": "nM"},
      {"measurement": "IC50", "setting": "Cathepsin S", "result": 17, "unit": "nM"},
      {"measurement": "IC50", "setting": "Cathepsin K", "result": 17, "unit": "nM"}
    ]},
    {"smiles": "N#Cc1nc(NC[C@H](O)c2ccccc2)nc(N2CCNCC2)n1", "values": [
      {"measurement": "IC50", "setting": "Cathepsin B", "result": 136, "unit": "nM"},
      {"measurement": "IC50", "setting": "Procathepsin L", "result": 45, "unit": "nM"},
      {"measurement": "IC50", "setting": "Cathepsin S", "result": 23, "unit": "nM"},
      {"measurement": "IC50", "setting": "Cathepsin K", "result": 68, "unit": "nM"}
    ]},
    {"smiles": "N#Cc1nc(Nc2ccc(C(F)(F)F)cc2)nc(N2CCNCC2)n1", "values": [
      {"measurement": "IC50", "setting": "Cathepsin S", "result": 23, "unit": "nM"},
      {"measurement": "IC50", "setting": "Cathepsin K", "result": 28, "unit": "nM"}
    ]},
    {"smiles": "N#Cc1nc(NC[C@H](O)c2ccccc2)nc(NC2CCCCC2)n1", "values": [
      {"measurement": "IC50", "setting": "Cathepsin S", "result": 23, "unit": "nM"},
      {"measurement": "IC50", "setting": "Cathepsin K", "result": 70, "unit": "nM"}
    ]},
    {"smiles": "COc1ccc(Nc2nc(C#N)nc(NC3CCCCC3)n2)cc1", "values": [
      {"measurement": "IC50", "setting": "Procathepsin L", "result": 226, "unit": "nM"},
      {"measurement": "IC50", "setting": "Cathepsin S", "result": 136, "unit": "nM"},
      {"measurement": "IC50", "setting": "Cathepsin K", "result": 23, "unit": "nM"}
    ]},
    {"smiles": "Cc1cccc(CNc2nc(C#N)nc(NC3CCCCC3)n2)c1", "values": [
      {"measurement": "IC50", "setting": "Cathepsin S", "result": 23, "unit": "nM"},
      {"measurement": "IC50", "setting": "Cathepsin K", "result": 60, "unit": "nM"}
    ]},
    {"smiles": "N#Cc1nc(Nc2ccc([N+](=O)[O-])cc2)nc(NC2CCCCC2)n1", "values": [
      {"measurement": "IC50", "setting": "Procathepsin L", "result": 136, "unit": "nM"},
      {"measurement": "IC50", "setting": "Cathepsin S", "result": 90, "unit": "nM"},
      {"measurement": "IC50", "setting": "Cathepsin K", "result": 17, "unit": "nM"}
    ]},
    {"smiles": "N#Cc1ccc(Nc2nc(C#N)nc(N3CCNCC3)n2)cc1", "values": [
      {"measurement": "IC50", "setting": "Cathepsin B", "result": 57, "unit": "nM"},
      {"measurement": "IC50", "setting": "Procathepsin L", "result": 113, "unit": "nM"},
      {"measurement": "IC50", "setting": "Cathepsin K", "result": 28, "unit": "nM"}
    ]},
    {"smiles": "COc1ccc(Nc2nc(C#N)nc(N3CCNCC3)n2)cc1", "values": [
      {"measurement": "IC50", "setting": "Cathepsin B", "result": 45, "unit": "nM"},
      {"measurement": "IC50", "setting": "Procathepsin L", "result": 17, "unit": "nM"},
      {"measurement": "IC50", "setting": "Cathepsin S", "result": 17, "unit": "nM"},
      {"measurement": "IC50", "setting": "Cathepsin K", "result": 17, "unit": "nM"}
    ]},
    {"smiles": "Cc1cccc(CNc2nc(C#N)nc(N3CCNCC3)n2)c1", "values": [
      {"measurement": "IC50", "setting": "Cathepsin B", "result": 57, "unit": "nM"},
      {"measurement": "IC50", "setting": "Cathepsin S", "result": 17, "unit": "nM"},
      {"measurement": "IC50", "setting": "Cathepsin K", "result": 23, "unit": "nM"}
    ]},
    {"smiles": "N#Cc1nc(Nc2ccc(C(F)(F)F)cc2)nc(NC2CCCCC2)n1", "values": [
      {"measurement": "IC50", "setting": "Cathepsin S", "result": 102, "unit": "nM"},
      {"measurement": "IC50", "setting": "Cathepsin K", "result": 34, "unit": "nM"}
    ]},
    {"smiles": "N#Cc1nc(NCCc2ccccc2)nc(NC2CCCCC2)n1", "values": [
      {"measurement": "IC50", "setting": "Cathepsin S", "result": 23, "unit": "nM"},
      {"measurement": "IC50", "setting": "Cathepsin K", "result": 80, "unit": "nM"}
    ]},
    {"smiles": "N#Cc1nc(Nc2cccc([N+](=O)[O-])c2)nc(NC2CCCCC2)n1", "values": [
      {"measurement": "IC50", "setting": "Cathepsin B", "result": 79, "unit": "nM"},
      {"measurement": "IC50", "setting": "Procathepsin L", "result": 23, "unit": "nM"},
      {"measurement": "IC50", "setting": "Cathepsin S", "result": 28, "unit": "nM"},
      {"measurement": "IC50", "setting": "Cathepsin K", "result": 17, "unit": "nM"}
    ]},
    {"smiles": "N#Cc1nc(Nc2ccc([N+](=O)[O-])cc2)nc(N2CCNCC2)n1", "values": [
      {"measurement": "IC50", "setting": "Procathepsin L", "result": 17, "unit": "nM"},
      {"measurement": "IC50", "setting": "Cathepsin S", "result": 23, "unit": "nM"},
      {"measurement": "IC50", "setting": "Cathepsin K", "result": 17, "unit": "nM"}
    ]},
    {"smiles": "N#Cc1ccc(Nc2nc(C#N)nc(NC3CCCCC3)n2)cc1", "values": [
      {"measurement": "IC50", "setting": "Cathepsin S", "result": 23, "unit": "nM"},
      {"measurement": "IC50", "setting": "Cathepsin K", "result": 67, "unit": "nM"}
    ]}
  ]
}
